Experimental data as given in ChEMBL document CHEMBL4316603, “Fluorination of Photoswitchable Muscarinic Agonists Tunes Receptor Pharmacology and Photochromic Properties” (J Med Chem, 2019).

What was measured:
[1] = molecular target: T1, Muscarinic acetylcholine receptor M1 (Homo sapiens, UniProt P11229); assay: Agonist activity at human muscarinic M1 receptor expressed in HEK293T cells co-expressing Galpha subunit and PLC-beta3 by split luciferase complementation assay; type: cell-based
T1 sequence (P11229 whole entry): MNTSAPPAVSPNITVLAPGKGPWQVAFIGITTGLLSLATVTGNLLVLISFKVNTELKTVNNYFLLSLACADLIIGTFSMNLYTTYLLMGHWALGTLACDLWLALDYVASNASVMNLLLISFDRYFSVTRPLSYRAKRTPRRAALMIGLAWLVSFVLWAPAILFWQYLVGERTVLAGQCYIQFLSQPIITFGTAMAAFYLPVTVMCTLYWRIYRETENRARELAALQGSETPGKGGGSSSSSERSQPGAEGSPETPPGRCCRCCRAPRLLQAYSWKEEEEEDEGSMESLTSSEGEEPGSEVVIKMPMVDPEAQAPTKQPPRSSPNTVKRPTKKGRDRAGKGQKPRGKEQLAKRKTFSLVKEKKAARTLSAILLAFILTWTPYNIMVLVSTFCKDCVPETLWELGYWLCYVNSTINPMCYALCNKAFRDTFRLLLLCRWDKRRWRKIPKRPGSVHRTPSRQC

[2] = Chemical stability of the compound at 50 uM incubated for 120 mins under dark conditions by UV-vis spectroscopic analysis; type: physicochemical; conditions: 2 h
[3] = molecular target: Muscarinic acetylcholine receptor; assay: Displacement of [3H]-QNB from muscarinic receptor in rat brain membranes incubated for 45 mins under dark conditions by radioligand binding assay; type: cell membranes
Procedure, shortened: (§1)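 Rat brain cortex membranes (meninges and white matter removed, homogenized and centrifuged twice at 50,000 x g, stored at -80 °C). Each tube held 20 μg membrane protein, 200 pM [³H]QNB and competitor at varying concentrations in 10 mM Tris-HCl pH 7.0 with 6 mM MgCl₂, incubated 45 min at 25 °C. Nonspecific binding was defined with 2 μM atropine. Samples were filtered on glass fiber, washed twice with ice-cold buffer and counted by scintillation.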

[4] = molecular target: Muscarinic acetylcholine receptor; assay: Displacement of [3H]-QNB from muscarinic receptor in rat brain membranes incubated for 45 mins under irradiation exposure at 365 nm by radioligand binding assay; type: cell membranes; procedure, shortened: as §1

SMILES	pEC50 [1]	Stability [2]	pIC50 [3]	pIC50 [4]
C[N+](C)(C)CC#CCOC1=NOCC1	8.9			
C[N+](C)(CC#CCOC1=NOCC1)Cc1cc(F)c(/N=N\c2c(F)cccc2F)c(F)c1.[Br-]	7.14	Stable		
C[N+](C)(CC#CCOC1=NOCC1)CCCCCC[N+](C)(C)CC#CCOC1=NOCC1	6.77			
C[N+](C)(CC#CCOC1=NOCC1)CCCC[N+](C)(C)CC#CCOC1=NOCC1	6.49			
C[N+](C)(CC#CCOC1=NOCC1)CCCCCCCC[N+](C)(C)CC#CCOC1=NOCC1	6.89			
C[N+](C)(CC#CCOC1=NOCC1)Cc1cc(F)c(/N=N/c2c(F)cccc2F)c(F)c1.[Br-]	7.2	Stable	5.25	5.4
C[N+](C)(CC#CCOC1=NOCC1)CCCCCCCCCC[N+](C)(C)CC#CCOC1=NOCC1	7.86			

Other lines, results leading:

pEC50 [1]	Stability [2]	pIC50 [3]	pIC50 [4]	SMILES
8.97	Stable	6.82	6.44	C[N+](C)(CC#CCOC1=NOCC1)Cc1cc(F)c(/N=N/c2c(F)cc(C[N+](C)(C)CC#CCOC3=NOCC3)cc2F)c(F)c1.[Br-].[Br-]
7.49	Stable			C[N+](C)(CC#CCOC1=NOCC1)Cc1ccc(/N=N\c2ccc(C[N+](C)(C)CC#CCOC3=NOCC3)cc2)cc1.[Br-].[Br-]
5.49	Stable	5.15	5.13	C[N+](C)(CC#CCOC1=NOCC1)Cc1ccc(/N=N/c2ccccc2)cc1.[Br-]
8.3	Stable			C[N+](C)(CC#CCOC1=NOCC1)Cc1cc(F)c(/N=N\c2c(F)cc(C[N+](C)(C)CC#CCOC3=NOCC3)cc2F)c(F)c1.[Br-].[Br-]
5.68	Stable			C[N+](C)(CC#CCOC1=NOCC1)Cc1ccc(/N=N\c2ccccc2)cc1.[Br-]
